Measured values as given in ChEMBL document CHEMBL5230166, “Novel quinoline-piperazine hybrids: the design, synthesis and evaluation of antibacterial and antituberculosis properties” (RSC Med Chem, 2023).
≈ marks a conversion by molar mass, not a printed value.

Assays:
[1] = Cytotoxicity against human HepG2 cells assessed as inhibition of cell growth at 64 ug/ml relative to control; assay type: toxicity, cell-based; conditions: at 64 µg/mL, read-out: Activity
Outline: (§1)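 MTT proliferation assay on HEK293 (normal embryonic kidney) or HepG2 (liver cancer) cells. Cells are seeded at 10000 cells/well and adhered at 37 °C, 5% CO₂. Compounds are tested at 64 to 1 µg/mL (143 to 4.6 µM) in triplicate, with a DMSO vehicle control. Incubation is 48 h, followed by MTT (1 mg/mL) for 3 h at 37 °C.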

Klebsiella pneumoniae = assay: Antibacterial activity against clinical isolate Klebsiella pneumoniae AB 356 assessed as inhibition of bacterial growth incubated for 22 to 24 hrs; assay type: functional; conditions: time 22-24 hrs
HEK293 [2] = assay: Cytotoxicity against HEK293 cells assessed as inhibition of cell growth upto 64 ug/ml; assay type: toxicity, cell-based; conditions: human, dose < 64 µg/ml
HEK293 [3] = assay: Cytotoxicity against HEK293 cells assessed as cell viability at 143 uM relative to control; conditions: human, hek293, 143 µM
HepG2 [4] = assay: Cytotoxicity against human HepG2 cells assessed as cell viability at 143 uM relative to control; conditions: hepg2, 143 µM
HepG2 [5] = assay: Cytotoxicity against human HepG2 cells assessed as inhibition of cell growth upto 32 ug/ml; assay type: toxicity, cell-based; conditions: dose < 32 µg/ml; outline: as §1
A549 [6] = assay: Cytotoxicity against human A549 cells assessed as inhibition of cell growth upto 32 ug/ml; assay type: toxicity, cell-based; conditions: dose < 32 µg/ml
Outline: (§2)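 MTT proliferation assay. A549 cells are seeded at 10000 cells/well and allowed to adhere at 37 °C, 5% CO₂. Compounds are added at 64 to 1 µg/mL (143 to 4.6 µM) in triplicate, with a DMSO vehicle control. Incubation is 24 h, then MTT (1 mg/mL) is added for 3 h at 37 °C.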

[7] = system: Mycobacterium tuberculosis; assay: Antibacterial activity against Mycobacterium tuberculosis H37Rv ATCC 25618 assessed as inhibition of bacterial growth incubated for 2 days by CLSI protocol based broth microdilution method; assay type: functional; conditions: H37Rv ATCC 25618, 48 h, time 2 day
Enterococcus faecium = assay: Antibacterial activity against Enterococcus faecium ATCC 49624 assessed as inhibition of bacterial growth incubated for 22 to 24 hrs; assay type: functional; conditions: time 22-24 hrs
Outline: (§3)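 Broth MIC referenced to an earlier protocol. Inocula come from mid-log cultures sub-cultured on soybean casein digest agar, adjusted to McFarland (~10⁸ CFU/mL), then diluted to ~10⁵ CFU/mL. Compounds and controls are serially diluted from 64 to 0.03 µg/mL. Tested in triplicate, read after 22–24 h at 37 °C. MIC is the lowest concentration with no visible growth.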

Pseudomonas aeruginosa = assay: Antibacterial activity against clinical isolate Pseudomonas aeruginosa AB 645 assessed as inhibition of bacterial growth incubated for 22 to 24 hrs; assay type: functional; conditions: time 22-24 hrs
A549 [8] = assay: Cytotoxicity against human A549 cells assessed as cell viability at 143 uM relative to control; conditions: a549, 143 µM
Moraxella catarrhalis = assay: Antibacterial activity against Moraxella catarrhalis ATCC 25238 assessed as inhibition of bacterial growth incubated for 22 to 24 hrs; assay type: functional; conditions: time 22-24 hrs; outline: as §3
Staphylococcus aureus [9] = assay: Antibacterial activity against methicillin resistant Staphylococcus aureus ATCC 33591 assessed as inhibition of bacterial growth incubated for 22 to 24 hrs; assay type: functional; conditions: time 22-24 hrs
Outline: (§4)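 Broth microdilution MIC. Strains were subcultured on Soybean Casein Digest Agar, and inocula were taken from mid-log culture, adjusted to McFarland (~10⁸ CFU/mL), then diluted to ~10⁵ CFU/mL. Serial dilutions ran from 64 to 0.03 µg/mL. Plates were incubated 22–24 h at 37 °C, in triplicate. MIC was the lowest concentration with no visible growth.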

Acinetobacter baumannii = assay: Antibacterial activity against clinical isolate Acinetobacter baumannii BAA 747 assessed as inhibition of bacterial growth incubated for 22 to 24 hrs; assay type: functional; conditions: time 22-24 hrs
[10] = Cytotoxicity against human A549 cells assessed as inhibition of cell growth at 64 ug/ml relative to control; assay type: toxicity, cell-based; conditions: at 64 µg/mL, read-out: Activity; outline: as §2
[11] = system: Staphylococcus epidermidis; assay: Antibacterial activity against clinical isolate methicillin resistant Staphylococcus epidermidis AB 735 assessed as inhibition of bacterial growth incubated for 22 to 24 hrs; assay type: functional; conditions: time 22-24 hrs
Staphylococcus aureus [12] = assay: Antibacterial activity against methicillin sensitive Staphylococcus aureus ATCC 29213 assessed as inhibition of bacterial growth incubated for 22 to 24 hrs; assay type: functional; conditions: time 22-24 hrs; outline: as §3
Enterococcus faecalis = assay: Antibacterial activity against vancomycin resistant Enterococcus faecalis ATCC 700802 assessed as inhibition of bacterial growth incubated for 22 to 24 hrs; assay type: functional; conditions: time 22-24 hrs; outline: as §4
Escherichia coli = assay: Antibacterial activity against clinical isolate Escherichia coli AB 117 assessed as inhibition of bacterial growth incubated for 22 to 24 hrs; assay type: functional; conditions: time 22-24 hrs
[13] = system: Mycolicibacterium smegmatis; assay: Antibacterial activity against Mycobacterium smegmatis ATCC 607 assessed as inhibition of bacterial growth incubated for 2 days by CLSI protocol based broth microdilution method; assay type: functional; conditions: ATCC 607, 48 h, time 2 day
Outline: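 CLSI broth microdilution in Middlebrook 7H9 with 10% ADC. Compounds are dissolved in DMSO at 4.0 mg/mL (stock) and serially diluted from 64 to 0.015 µg/mL. Inoculum is ~10⁵ CFU/mL, checked by plating on 7H11 agar. Rifampin and levofloxacin are positive controls; drug-free broth with DMSO is the negative control. Growth inhibition is read after 2 days at 37 °C as MIC.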

COc1cc(CN2CCN(S(=O)(=O)c3ccccc3F)CC2)nc2ccc(F)cc12
inhibition at 64 ug/ml [1]: < 12%
MIC (Klebsiella pneumoniae): > 64 µg/mL
Activity (HEK293 [2]): Non-Toxic
viability (HEK293 [3]): 99.5%
viability (HepG2 [4]): 91.8%
Activity (HepG2 [5]): Non-Toxic
Activity (A549 [6]): Non-Toxic
MIC [7]: 1 µg/mL (≈ 2.31 µM)
MIC (Enterococcus faecium): 0.5 µg/mL (≈ 1.15 µM)
MIC (Pseudomonas aeruginosa): > 64 µg/mL
viability (A549 [8]): 88.6%
MIC (Moraxella catarrhalis): 0.03 µg/mL (≈ 0.0692 µM)
MIC (Staphylococcus aureus [9]): 0.06 µg/mL (≈ 0.138 µM)
MIC (Acinetobacter baumannii): > 64 µg/mL
inhibition at 64 ug/ml [10]: < 12%
MIC [11]: 16 µg/mL (≈ 36.9 µM)
MIC (Staphylococcus aureus [12]): 0.5 µg/mL (≈ 1.15 µM)
MIC (Enterococcus faecalis): 2 µg/mL (≈ 4.61 µM)
MIC (Escherichia coli): 16 µg/mL (≈ 36.9 µM)
MIC [13]: 0.5 µg/mL (≈ 1.15 µM)
